Source: ChEMBL document CHEMBL1126267, “A novel synthesis and potent antiinflammatory activity of 4-hydroxy-2(1H)-oxo-1-phenyl-1,8-naphthyridine-3-carboxamides” (1992)

Tests used:
Type in all cases: functional
Details in all cases: route oral
Rattus norvegicus [1] = experiment: Compound was tested for the inhibition of rat reversed passive Arthus pleurisy after peroral administration of 100 mg/kg dose at 3.22*10e6 no of cells with 3.86*10e6 cells of control
In short: (§1)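 Male Wistar rats (about 250 g) were given compound orally before the antiserum. Under ether anesthesia, 0.2 mL rabbit anti-egg albumin antiserum was injected intrapleurally. After 30 min, egg albumin (15 mg/100 g body weight in 0.1 mL saline) was given iv. Rats were killed 4.5 h later and the thoracic cavity was rinsed with 5 mL saline. Exudate volume and infiltrated cell number were measured, with inhibition % versus controls as mean ± SEM.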

Rattus norvegicus [2] = experiment: Compound was tested for the inhibition of rat reversed passive Arthus pleurisy after peroral administration of 100 mg/kg dose at 0.82 mL of exudate volume with 0.86 mL of control (injected intrapleurally); in short: as §1
Rattus norvegicus [3] = experiment: Inhibition of Zymosan-induced rat's paw edema(ZPE) after peroral administration of 100 mg/kg dose.
In short: (§2)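 Male Wistar rats (about 150 g) were dosed orally with compound suspended in 5% arabic gum, 1 h before a subplantar hind-paw injection of 0.1 mL saline. The irritant was 1% zymosan for 33 or 1% λ-carrageenin for 34. Paw volume was measured by plethysmograph before dosing and at 4 h (zymosan) or 3 h (carrageenin). Swelling is relative to initial volume, as mean ± SEM. % inhibition is versus the control group's mean swelling.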

Rattus norvegicus [4] = experiment: Antiinflammatory activity on Carrageenan rat's paw edema(CPE) after peroral administration of 100 mg/kg dose with control swelling of 90.0%
Rattus norvegicus [5] = experiment: Antiinflammatory activity on Zymosan-induced rat's paw edema(ZPE) after peroral administration of 100 mg/kg dose with control swelling of 85.5%
In short: (§3)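 Male Wistar rats weighing about 150 g were dosed orally with compound suspended in 5% arabic gum. 1 h later, 1% zymosan in 0.1 mL saline was injected subplantarly into the hind paw. Paw volume was measured by plethysmograph before dosing and 4 h after zymosan, with edema as the volume difference. Inhibition % was derived from mean swelling versus the control group.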

Rattus norvegicus [6] = experiment: Inhibition of carrageenan-induced rat's paw edema (CPE) after peroral administration of 100 mg/kg dose.; in short: as §2
Rattus norvegicus [7] = experiment: Compound was tested for the inhibition of rat reversed passive Arthus pleurisy after peroral administration of 100 mg/kg dose at 3.02*10e6 no of cells with 3.37*10e cells of control; in short: as §1
Rattus norvegicus [8] = experiment: Compound was tested for the inhibition of rat reversed passive Arthus pleurisy after peroral administration of 100 mg/kg dose at 0.43 mL of exudate volume with 0.46 mL of control (injected intrapleurally); in short: as §1
Rattus norvegicus [9] = experiment: Antiinflammatory activity on Carrageenan rat's paw edema(CPE) after peroral administration of 100 mg/kg dose with control swelling of 65.6%
Rattus norvegicus [10] = experiment: Antiinflammatory activity on Zymosan-induced rat's paw edema(ZPE) after peroral administration of 100 mg/kg dose with control swelling of 61.0%; in short: as §3
Rattus norvegicus [11] = experiment: Compound was tested for the inhibition of rat reversed passive Arthus pleurisy after peroral administration of 100 mg/kg dose at 5.76*10e6 no of cells with 7.4*10e6 cells of control
In short: (§4)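 Male Wistar rats (about 250 g) under ether received 0.2 mL rabbit anti-egg-albumin antiserum intrapleurally. Thirty min later they got 15 mg EA/100 g body weight in 0.1 mL saline iv. Compounds were given orally beforehand. Rats were killed 4.5 h after induction and the thoracic cavity rinsed with 5 mL saline. Exudate volume and infiltrated cell count were read as mean ± SE. % inhibition is versus control.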

Rattus norvegicus [12] = experiment: Antiinflammatory activity on Carrageenan rat's paw edema(CPE) after peroral administration of 100 mg/kg dose with control swelling of 73.7%
Rattus norvegicus [13] = experiment: Compound was tested for the inhibition of rat reversed passive Arthus pleurisy after peroral administration of 100 mg/kg dose at 0.66 mL of exudate volume with 0.82 mL of control (injected intrapleurally); in short: as §1
Rattus norvegicus [14] = experiment: Compound was tested for the inhibition of rat reversed passive Arthus pleurisy after peroral administration of 100 mg/kg dose at 0.65 mL of exudate volume with 0.86 mL of control (injected intrapleurally); in short: as §1
Rattus norvegicus [15] = experiment: Antiinflammatory activity on Carrageenan rat's paw edema(CPE) after peroral administration of 100 mg/kg dose with control swelling of 64.2%
Rattus norvegicus [16] = experiment: Antiinflammatory activity on Zymosan-induced rat's paw edema(ZPE) after peroral administration of 100 mg/kg dose with control swelling of 71.7%; in short: as §3
Rattus norvegicus [17] = experiment: Compound was tested for the inhibition of rat reversed passive Arthus pleurisy after peroral administration of 100 mg/kg dose at 3.02*10e6 no of cells with 3.86*10e6 cells of control; in short: as §1
Rattus norvegicus [18] = experiment: Compound was tested for the inhibition of rat reversed passive Arthus pleurisy after peroral administration of 100 mg/kg dose at 3.37*10e6 no of cells with 3.62*10e6 cells of control; in short: as §4
Rattus norvegicus [19] = experiment: Compound was tested for the inhibition of rat reversed passive Arthus pleurisy after peroral administration of 100 mg/kg dose at 0.61 mL of exudate volume with 0.54 mL of control (injected intrapleurally); in short: as §1
Rattus norvegicus [20] = experiment: Antiinflammatory activity on Carrageenan rat's paw edema(CPE) after peroral administration of 100 mg/kg dose with control swelling of 68.1%
Rattus norvegicus [21] = experiment: Antiinflammatory activity on Zymosan-induced rat's paw edema(ZPE) after peroral administration of 100 mg/kg dose with control swelling of 62.0%; in short: as §3
Rattus norvegicus [22] = experiment: Compound was tested for the inhibition of rat reversed passive Arthus pleurisy after peroral administration of 100 mg/kg dose at 3.36*10e6 no of cells with 3.86*10e6 cells of control; in short: as §1
Rattus norvegicus [23] = experiment: Compound was tested for the inhibition of rat reversed passive Arthus pleurisy after peroral administration of 100 mg/kg dose at 0.66 mL of exudate volume with 0.79 mL of control (injected intrapleurally); in short: as §1
Rattus norvegicus [24] = experiment: Compound was tested for the inhibition of rat reversed passive Arthus pleurisy after peroral administration of 100 mg/kg dose at 1.19*10e6 no of cells with 7.4*10e6 cells of control; in short: as §1
Rattus norvegicus [25] = experiment: Compound was tested for the inhibition of rat reversed passive Arthus pleurisy after peroral administration of 100 mg/kg dose at 0.28 mL of exudate volume with 0.82 mL of control (injected intrapleurally); in short: as §1
Rattus norvegicus [26] = experiment: Antiinflammatory activity on Carrageenan rat's paw edema(CPE) after peroral administration of 100 mg/kg dose with control swelling of 71.9%
Rattus norvegicus [27] = experiment: Antiinflammatory activity on Zymosan-induced rat's paw edema(ZPE) after peroral administration of 100 mg/kg dose with control swelling of 72.9%; in short: as §3
Rattus norvegicus [28] = experiment: Compound was tested for the inhibition of rat reversed passive Arthus pleurisy after peroral administration of 100 mg/kg dose at 3.77*10e6 no of cells with 3.86*10e6 cells of control; in short: as §4
Rattus norvegicus [29] = experiment: Compound was tested for the inhibition of rat reversed passive Arthus pleurisy after peroral administration of 100 mg/kg dose at 0.64 mL of exudate volume with 0.79 mL of control (injected intrapleurally); in short: as §1
Rattus norvegicus [30] = experiment: Antiinflammatory activity on Carrageenan rat's paw edema(CPE) after peroral administration of 100 mg/kg dose with control swelling of 63.7%
Rattus norvegicus [31] = experiment: Antiinflammatory activity on Zymosan-induced rat's paw edema(ZPE) after peroral administration of 100 mg/kg dose with control swelling of 69.5%; in short: as §3
Rattus norvegicus [32] = experiment: Compound was tested for the inhibition of rat reversed passive Arthus pleurisy after peroral administration of 100 mg/kg dose at 3.82*10e6 no of cells with 3.62*10e6 cells of control; in short: as §4
Rattus norvegicus [33] = experiment: Compound was tested for the inhibition of rat reversed passive Arthus pleurisy after peroral administration of 100 mg/kg dose at 0.72 mL of exudate volume with 0.54 mL of control (injected intrapleurally); in short: as §1
Rattus norvegicus [34] = experiment: Compound was tested for the inhibition of rat reversed passive Arthus pleurisy after peroral administration of 10 mg/kg dose at 0.44 mL of exudate volume with 0.55 mL of control (injected intrapleurally); in short: as §1
Rattus norvegicus [35] = experiment: Compound was tested for the inhibition of rat reversed passive Arthus pleurisy after peroral administration of 10 mg/kg dose at 3.2*10e6 no of cells with 2.77*10e6 cells of control; in short: as §1
Rattus norvegicus [36] = experiment: Compound was tested for the inhibition of rat reversed passive Arthus pleurisy after peroral administration of 3 mg/kg dose at 0.59 mL of exudate volume with 0.55 mL of control (injected intrapleurally); in short: as §4
Rattus norvegicus [37] = experiment: Compound was tested for the inhibition of rat reversed passive Arthus pleurisy after peroral administration of 3 mg/kg dose at 4.01*10e6 no of cells with 2.77*10e6 cells of control; in short: as §4

## O=C(Nc1cccc(Cl)c1)c1c(O)c2cccnc2n(-c2ccccc2)c1=O
Rattus norvegicus [1]
  inhibition in vivo at 100 mg/kg: 21.7%
Rattus norvegicus [2]
  inhibition in vivo at 100 mg/kg: 5.2%
Rattus norvegicus [3]
  inhibition in vivo at 100 mg/kg: 7.6%
Rattus norvegicus [4]
  Swelling: 77.9%
Rattus norvegicus [5]
  Swelling: 79%
Rattus norvegicus [6]
  inhibition in vivo at 100 mg/kg: 13.4%

## O=C(NN1CCOCC1)c1c(O)c2cccnc2n(-c2ccccc2)c1=O
Rattus norvegicus [7]
  inhibition in vivo at 100 mg/kg: 10.4%
Rattus norvegicus [8]
  inhibition in vivo at 100 mg/kg: 14.6%
Rattus norvegicus [3]
  inhibition in vivo at 100 mg/kg: -8.5%
Rattus norvegicus [9]
  Swelling: 82.8%
Rattus norvegicus [10]
  Swelling: 66.2%
Rattus norvegicus [6]
  inhibition in vivo at 100 mg/kg: -26.2%

## COc1ccc(NC(=O)c2c(O)c3cccnc3n(-c3ccccc3)c2=O)cn1
Rattus norvegicus [3]
  inhibition in vivo at 100 mg/kg: 13.1%
Rattus norvegicus [11]
  inhibition in vivo at 100 mg/kg: 22.2%
Rattus norvegicus [12]
  Swelling: 72.3%
Rattus norvegicus [10]
  Swelling: 53%
Rattus norvegicus [13]
  inhibition in vivo at 100 mg/kg: 19.5%
Rattus norvegicus [6]
  inhibition in vivo at 100 mg/kg: -10.2%

## Cc1cccc(NC(=O)c2c(O)c3cccnc3n(-c3ccccc3)c2=O)c1
Rattus norvegicus [3]
  inhibition in vivo at 100 mg/kg: 14.2%
Rattus norvegicus [14]
  inhibition in vivo at 100 mg/kg: 27.3%
Rattus norvegicus [15]
  Swelling: 61.3%
Rattus norvegicus [16]
  Swelling: 61.5%
Rattus norvegicus [6]
  inhibition in vivo at 100 mg/kg: 4.5%
Rattus norvegicus [17]
  inhibition in vivo at 100 mg/kg: 28.5%

## O=C(NCc1ccccc1)c1c(O)c2cccnc2n(-c2ccccc2)c1=O
Rattus norvegicus [18]
  inhibition in vivo at 100 mg/kg: 9.6%
Rattus norvegicus [19]
  inhibition in vivo at 100 mg/kg: -14.3%
Rattus norvegicus [3]
  inhibition in vivo at 100 mg/kg: 1.6%
Rattus norvegicus [20]
  Swelling: 60.4%
Rattus norvegicus [21]
  Swelling: 60.3%
Rattus norvegicus [6]
  inhibition in vivo at 100 mg/kg: 11.3%

## O=C(Nc1cccc([N+](=O)[O-])c1)c1c(O)c2cccnc2n(-c2ccccc2)c1=O
Rattus norvegicus [22]
  inhibition in vivo at 100 mg/kg: 15.4%
Rattus norvegicus [3]
  inhibition in vivo at 100 mg/kg: 5.7%
Rattus norvegicus [4]
  Swelling: 83.6%
Rattus norvegicus [5]
  Swelling: 80.6%
Rattus norvegicus [23]
  inhibition in vivo at 100 mg/kg: 19.1%
Rattus norvegicus [6]
  inhibition in vivo at 100 mg/kg: 7.4%

## Cc1cnccc1NC(=O)c1c(O)c2cccnc2n(-c2ccccc2)c1=O
Rattus norvegicus [3]
  inhibition in vivo at 100 mg/kg: 26.9%
Rattus norvegicus [24]
  inhibition in vivo at 100 mg/kg: 83.9%
Rattus norvegicus [25]
  inhibition in vivo at 100 mg/kg: 65.9%
Rattus norvegicus [26]
  Swelling: 64.6%
Rattus norvegicus [27]
  Swelling: 53.3%
Rattus norvegicus [6]
  inhibition in vivo at 100 mg/kg: 8.8%

## O=C(Nc1nccs1)c1c(O)c2cccnc2n(-c2ccccc2)c1=O
Rattus norvegicus [28]
  inhibition in vivo at 100 mg/kg: 15.4%
Rattus norvegicus [29]
  inhibition in vivo at 100 mg/kg: 18.1%
Rattus norvegicus [3]
  inhibition in vivo at 100 mg/kg: 4.6%
Rattus norvegicus [30]
  Swelling: 69.9%
Rattus norvegicus [31]
  Swelling: 66.3%
Rattus norvegicus [6]
  inhibition in vivo at 100 mg/kg: 2.5%

## CCCCNC(=O)c1c(O)c2cccnc2n(-c2ccccc2)c1=O
Rattus norvegicus [32]
  inhibition in vivo at 100 mg/kg: 7.7%
Rattus norvegicus [3]
  inhibition in vivo at 100 mg/kg: 12.8%
Rattus norvegicus [33]
  inhibition in vivo at 100 mg/kg: -36.7%
Rattus norvegicus [15]
  Swelling: 51.1%
Rattus norvegicus [16]
  Swelling: 62.5%
Rattus norvegicus [6]
  inhibition in vivo at 100 mg/kg: 20.4%

## COc1ccc2c(c1)c(CC(=O)O)c(C)n2C(=O)c1ccc(Cl)cc1 [INDOMETHACIN]
Rattus norvegicus [34]
  inhibition in vivo at 10 mg/kg: 23.9%
Rattus norvegicus [35]
  inhibition in vivo at 10 mg/kg: -20.9%
Rattus norvegicus [36]
  inhibition in vivo at 3 mg/kg: -8.7%
Rattus norvegicus [37]
  inhibition in vivo at 3 mg/kg: -60.2%
